Only some compounds are listed: those with a hit (about 1.7% of all), similar ones and a draw of the others.
Scp-1 inhibitor = Scp-1 (human) phosphatase inhibition. Recombinant Scp1, phosphopeptide, malachite green phosphate absorbance. inhibition, % at 20 µM. 340,000 tested, 0.88% active;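 active means inhibition above about 50% at 20 µM, limit read from the data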;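 further: plate controls were DMSO wells with enzyme for no effect and wells lacking enzyme for full effect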
Target sequence (Q9GZU7 76-261 limits assumed): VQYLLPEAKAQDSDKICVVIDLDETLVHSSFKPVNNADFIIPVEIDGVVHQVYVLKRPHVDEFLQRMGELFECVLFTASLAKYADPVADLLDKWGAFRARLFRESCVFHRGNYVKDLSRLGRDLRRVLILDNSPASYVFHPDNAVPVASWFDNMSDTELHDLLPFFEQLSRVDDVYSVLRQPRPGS
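Test system: SCP-1 catalytic domain; Buffer or medium: Acidic Tris acetate buffer with magnesium and detergent; Also added: Phosphorylated 17-residue peptide substrate; Compound: single 20 µM dose, 1% DMSO; Schedule: enzyme reaction 45 min at room temperature, colour 5 min, stabilisation 30 min; Signal: Phosphate-binding colour reagent, absorbance read at 630 nm.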
LMPTP inh = LMPTP (human) inhibition; P24666; recombinant LMPTP-A, OMFP fluorogenic substrate, fluorescence intensity; inhibition, % at 20 µM; 360,000 tested, 0.22% active; AID 651560;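 active means compounds that cut the enzyme signal by at least half of the control window in the single-dose screen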;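 further: plate controls were DMSO wells with enzyme plus substrate for no effect and substrate without enzyme for full effect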
Target sequence (P24666 whole entry, looked up): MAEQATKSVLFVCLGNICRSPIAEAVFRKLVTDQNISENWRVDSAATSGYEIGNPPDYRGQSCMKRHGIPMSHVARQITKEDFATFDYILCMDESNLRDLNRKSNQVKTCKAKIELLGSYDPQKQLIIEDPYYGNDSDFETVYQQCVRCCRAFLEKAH
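Buffer or medium: Bis-Tris pH 6.0, DTT, detergent; Assay system: LMPTP-A enzyme; Quantity: 0.625 nM enzyme; Detection: endpoint fluorescence intensity; Times: 50 min dark incubation at room temperature; Controls: substrate-only low control, DMSO enzyme-plus-substrate high control; Doses: single 20 µM dose; Read-out: percent inhibition versus substrate-only and uninhibited controls; Reagent: 400 µM OMFP.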
STEP block = blocks human striatal-enriched tyrosine phosphatase; P54829; recombinant STEP, OMFP fluorogenic substrate, fluorescence; inhibition, % at 20 µM; 360,000 tested, 0.25% active; AID 588621;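 active means inhibition at 20 µM, scaled per plate between control wells, above about 37%, limit read from the data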;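 further: 0% = DMSO with enzyme and substrate and 100% = substrate only without enzyme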
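Also added – OMFP at 25 µM · Test system – STEP tyrosine phosphatase · Technique – FITC-channel fluorescence of OMFP product · Schedule – 20 min at room temperature, dark · Evaluation – control-normalized % inhibition with plate pattern correction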
DNMT1 inh = inhibitors of human DNMT1; P26358; DNMT1 molecular beacon, Hinp1I cleavage, fluorescence; inhibition (reported as % activation of signal), % at 10 µM; 360,000 tested, 0.83% active; AID 588458; in the data active means inhibition above about 50%
SUMO1-SIM PPI = modulators of human SUMO1-mediated protein-protein interactions; P63165; SUMO1 binding to a labelled peptide, TR-FRET, 1 h; inhibition, % at 20 µM; 360,000 tested, 0.33% active; in the data active means inhibition above about 37%
Target sequence (P63165 whole entry, looked up): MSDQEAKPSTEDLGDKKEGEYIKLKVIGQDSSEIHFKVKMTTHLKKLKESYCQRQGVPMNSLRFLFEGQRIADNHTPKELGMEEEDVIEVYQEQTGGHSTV
Active calls of the source: *; i = inactive; . = not tested or not shown; + = active, no number; ! = not active in a repeat.

SMILES	Scp-1 inhibitor	LMPTP inh	STEP block	DNMT1 inh	SUMO1-SIM PPI
NC1=NC(=O)/C(=C/c2ccc(-c3ccc(S(N)(=O)=O)cc3)o2)S1	6.4	3.7	-2.0	9.3	87.7*
O=C(NNC(=O)c1ccncc1)Nc1ccc(N=Nc2ccccc2)cc1	-7.6	0.3	-0.1	6.8	-30.1
CC(=O)Nc1ccc(NC(=O)CNC(=O)c2cccc(C)c2)cc1	-1.4	0.7	0.5	-3.5	-0.8
N=C1S/C(=C\c2ccc(-c3cccc(Cl)c3)o2)C(=O)N1c1nccs1	2.8	33.4	2.0	111.7*	22.8
CN(C)CCNC(=O)c1cccc(-c2cnc3c(NC=O)cc(-c4cccs4)cn23)c1	.	-2.0	4.0	-4.6	50.8*
Cc1ccc(Nc2cc(C)c3c(O)cccc3n2)cc1C	2.5	67.4*	5.2	-15.9	8.5
O=c1[nH]c2cc(O)ccc2c2ccccc12	.	-0.6	-2.0	1.1	6.9
C#CCOCCOCCOCCNc1nc(N2CCN(C(=O)CCCCCCCCCCNC(=O)[C@H]([C@@H](C)CC)n3cc(CCCCN=C(N)N)nn3)CC2)nc(N2CCN(C(=O)CCCCCCCCCCNC(=O)[C@@H]([C@H](C)O)n3cc(C)nn3)CC2)n1	35.1	9.4	6.1	-107.7	86.0*
CC(C)Oc1ccc(S(=O)(=O)N2CCOCC2)cc1NC(=O)CSc1nnc(C2CC2)n1C	.	-1.0	-2.5	0.5	0.6
Nc1cccc2c(O)cc(S(=O)(=O)O)cc12	92.9*	77.7*	92.4*	114.3*	75.8*
CC(Nc1nc(-c2ccccc2)nc2ccccc12)c1ccccc1 (stereo unspecified)	0.3	52.0*	-2.9	-14.7	2.9
COC(=O)c1ccc(NC(=O)Nc2ccc([N+](=O)[O-])cc2)cc1	8.1	84.7*	23.9	0.5	0.0
O=C(O)c1ccc2c(c1)[C@@H]1C=CC[C@@H]1[C@H](c1ccccn1)N2	47.0	2.1	30.8	111.3*	33.7
CC(=O)OCC1=C(C(=O)O)N2C(=O)[C@@H](NC(=O)CSc3ccncc3)[C@H]2SC1	76.5*	2.1	4.3	44.6	15.0
NC(=O)c1nsc(C(=O)N(CC(=O)NCc2ccco2)c2ccccc2F)c1N	-2.7	-1.2	0.1	2.4	50.5*
O=C(Nc1ccccn1)c1onc2c1CCCC2	50.4*	1.0	-0.7	4.0	-1.5
COc1ccc(NC(=O)NC2(C(=O)N3CCN4CCCC4C3)CCCCC2)cc1 (stereo unspecified)	-7.2	-0.8	-0.6	-0.5	2.2
Cc1ccc(NC(=O)CCN2CCN(CCO)CC2)cc1Br	-8.0	-1.6	1.4	1.5	52.2*
CC(C=CC(O)=C1C(=O)CNC1=O)=C[C@@H](C)C1OC2(C)OC(C(=O)C3O[C@@]32C)C1C (stereo partly specified)	.	1.3	.	.	2.5
CCN1CCc2c(sc(NC(=S)NC(=O)c3ccccc3)c2C#N)C1	8.7	57.8*	-2.9	-5.3	-0.5
C#CCOCCOCCOCCNc1nc(N2CCN(C(=O)CCCCCCCCCCNC(=O)[C@H]([C@@H](C)CC)n3cc(CCCCN=C(N)N)nn3)CC2)nc(N2CCN(C(=O)CCCCCCCCCCNC(=O)[C@H](CCCCN)n3cc(C)nn3)CC2)n1	39.6	.	.	.	.
COc1ccc(NC(=O)Nc2nnc(-c3ccccc3F)s2)cc1	-5.5	19.8	-6.5	46.1	1.9
O=C(Nc1ccccn1)c1csc2c1CCCC2	-1.9	0.5	2.0	2.7	11.5
C=CCN(CC=C)S(=O)(=O)c1ncn[nH]1	0.5	-2.9	1.5	41.4	43.6*
C#CCOCCOCCOCCNc1nc(N2CCN(C(=O)CCCCCCCCCCNC(=O)[C@H](CCCCN)n3cc(C[C@@H](C)CC)nn3)CC2)nc(N2CCN(C(=O)CCCCCCCCCCNC(=O)[C@@H]([C@H](C)O)n3cc(C)nn3)CC2)n1	37.6	6.8	7.7	-147.8	69.8*
SMILES	Scp-1 inhibitor	LMPTP inh	STEP block	DNMT1 inh	SUMO1-SIM PPI
CCN(CC)C1=CC2=CC(=C(C#N)C#N)CCC2CC1 (stereo unspecified)	0.8	4.0	-230.7	+	17.3
Cc1cc(-c2cc(NC=O)c3ncc(-c4cccc(C(=O)NCCN(C)C)c4)n3c2)cc(C)c1O	.	-13.0	6.3	-3.9	47.5*
NC1=C(Br)C(=O)c2ncccc2C1=O	2.2	3.5	5.3	63.3*	-23.1
O=C(CSc1nnc(C2CC2)n1C1CC1)c1cc(F)ccc1F	5.2	0.5	1.8	0.3	0.8
C#CCn1c(=NC(=O)CN2C(=O)CCC2=O)sc2cccc(OC)c21	-2.7	-1.4	8.3	19.2	2.9
CCc1ccccc1Nc1nn2c(=O)c3ccc(C(=O)NCc4ccccn4)cc3nc2s1	-13.9	1.4	0.4	-4.7	39.1*
CCCCCCCCCCCCCCCC[n+]1cccc(C(=O)N(CC)CC)c1	18.9	-1.4	4.6	-15.6	38.1*!
COc1ccccc1NS(=O)(=O)c1cc(N=N/C(C(=O)Nc2ccc(Cl)cc2)=C(/C)O)ccc1C	-10.2	0.2	3.7	2.3	0.0
O=C(CC(=O)c1ccccc1)Nc1cccc([N+](=O)[O-])c1	.	0.4	1.5	-4.6	-29.8
Nc1nc(=S)c2ncn(C3OC(CO)C(O)C3O)c2[nH]1 (stereo unspecified)	76.7*	26.1	42.6*	79.6*	19.1
CCOC(=O)/C(=C\C=C1/Sc2cc(OCC)c(OCC)cc2N1CC)C(C)=O	0.6	14.6	-129.4	93.1*	-201.1
Nc1c(N(Cc2ccco2)C(=O)COc2ccccc2F)c(=O)[nH]c(=O)n1Cc1ccccc1	3.2	0.6	1.0	0.2	-1.5
NC(=O)C1CCN(c2nc(-c3ccc4c(c3)OCCO4)cs2)CC1	-3.0	.	.	.	.
O=[N+]([O-])c1ccc(-c2ccc(/C=N/Nc3nc(N4CCCC4)nc(N4CCCC4)n3)o2)cc1	2.7	10.0	10.4	-0.4	-11.4
CC1CCN(S(=O)(=O)c2ccc(NC(=O)CCNC(=O)c3ccc(Cl)cc3)cc2)CC1	-4.9	-4.8	0.0	5.5	1.7
COc1cc2c3c(cccc3c1)C(=O)N(CCN1CCCC1)C2=O	.	20.6	-2.0	73.4*	-30.3
O=C(Nc1ccc2c(c1)C(=O)NC2=O)c1ccccc1	-6.0	-17.9	-0.2	0.3	-21.0
Nc1cccc2nc3ccccc3cc12	-6.3	13.1	-0.9	69.1*	-23.6
Cc1noc(C)c1CCC(=O)NC1CCCN(Cc2ccc(Cl)cc2)C1 (stereo unspecified)	4.7	-0.7	-0.3	3.7	-0.2
Cc1ccc(Nc2ccc(N)cc2S(=O)(=O)O)cc1	14.9	67.1*	4.6	12.7	26.6
O=C(CSc1nnc(CNC(=O)c2ccccc2F)o1)NC1CCCCC1	-2.2	-0.3	-1.9	3.7	37.5*
COCCNc1nc(NCc2ccc(C(C)C)cc2)c2sccc2n1	.	50.7*	2.1	1.8	1.4
Nc1ccc(OCCCc2c(N)nc(N)nc2N)cc1	-11.0	87.2*	2.8	29.1	31.0
COc1ccc(C=O)cc1Cn1ccnc1C	3.2	1.2	2.3	1.8	6.4
O=C(COc1ccc(-c2ccccc2)cc1)N1CCCC1	-3.9	-0.9	-2.1	3.8	-1.3
NC(=O)c1ccsc1NC(=O)c1cc(=O)c2ccccc2o1	9.7	9.4	3.7	-2.0	63.4*

Bioassay records: PubChem, Sanford-Burnham Center for Chemical Genomics
